The record followed here is ChEMBL document CHEMBL1129933, “Tyrosine kinase inhibitors. 6. Structure-activity relationships among N- and 3-substituted 2,2'-diselenobis(1H-indoles) for inhibition of protein tyrosine kinases and comparative in vitro and in vivo studies against selected sulfur congeners” (J Med Chem, 1997).

For assay [1], the system named is B16. In words: In vivo activity against murine B16 melanoma, weight change after 3.0 mg/kg i.p. dose for 9 days. The assay is classed as functional, Mus musculus. The note with it: route intraperitoneal. Summed up:
(§1)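 Murine tumours were maintained by serial transplantation (~30 mg fragments every 2 weeks): B16 in C57BL/6 and colon 26 in BALB/c. They were tested in F1 hosts, B6C3F1 for B16 and CD2F1 for colon 26, weighing 18-22 g. Treatment was ip daily or q4h ×3 for 9 days. Weight change was the difference between mean group weights on the last and first treatment days, from life-span assays.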

The next assay concerns C6. Briefly: In vivo activity against C6 glioma xenograft, weight change after 5 mg/kg ip dose for 9 days. The assay is classed as functional, organism-based. The arrangement: dose 5 mg/kg. The essentials:
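Nude mice (NCr nu/nu, 18-22 g) implanted sc in the right axilla with serially passaged C6 glioma fragments on day 0, randomized, and dosed ip by bolus on days 1-9 based on average cage weight. Vehicle was distilled H2O or 10% DMA in 50 mM lactic acid buffer, pH 4.0, depending on compound. Weight change was taken as the maximum treatment-related weight loss.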

For assay [2], the target named is Epidermal growth factor receptor (Homo sapiens, UniProt P00533). In words: Inhibition of epidermal growth factor receptor (EGFr).
Epidermal growth factor receptor, sequence (P00533 whole entry, the tested form may be a part): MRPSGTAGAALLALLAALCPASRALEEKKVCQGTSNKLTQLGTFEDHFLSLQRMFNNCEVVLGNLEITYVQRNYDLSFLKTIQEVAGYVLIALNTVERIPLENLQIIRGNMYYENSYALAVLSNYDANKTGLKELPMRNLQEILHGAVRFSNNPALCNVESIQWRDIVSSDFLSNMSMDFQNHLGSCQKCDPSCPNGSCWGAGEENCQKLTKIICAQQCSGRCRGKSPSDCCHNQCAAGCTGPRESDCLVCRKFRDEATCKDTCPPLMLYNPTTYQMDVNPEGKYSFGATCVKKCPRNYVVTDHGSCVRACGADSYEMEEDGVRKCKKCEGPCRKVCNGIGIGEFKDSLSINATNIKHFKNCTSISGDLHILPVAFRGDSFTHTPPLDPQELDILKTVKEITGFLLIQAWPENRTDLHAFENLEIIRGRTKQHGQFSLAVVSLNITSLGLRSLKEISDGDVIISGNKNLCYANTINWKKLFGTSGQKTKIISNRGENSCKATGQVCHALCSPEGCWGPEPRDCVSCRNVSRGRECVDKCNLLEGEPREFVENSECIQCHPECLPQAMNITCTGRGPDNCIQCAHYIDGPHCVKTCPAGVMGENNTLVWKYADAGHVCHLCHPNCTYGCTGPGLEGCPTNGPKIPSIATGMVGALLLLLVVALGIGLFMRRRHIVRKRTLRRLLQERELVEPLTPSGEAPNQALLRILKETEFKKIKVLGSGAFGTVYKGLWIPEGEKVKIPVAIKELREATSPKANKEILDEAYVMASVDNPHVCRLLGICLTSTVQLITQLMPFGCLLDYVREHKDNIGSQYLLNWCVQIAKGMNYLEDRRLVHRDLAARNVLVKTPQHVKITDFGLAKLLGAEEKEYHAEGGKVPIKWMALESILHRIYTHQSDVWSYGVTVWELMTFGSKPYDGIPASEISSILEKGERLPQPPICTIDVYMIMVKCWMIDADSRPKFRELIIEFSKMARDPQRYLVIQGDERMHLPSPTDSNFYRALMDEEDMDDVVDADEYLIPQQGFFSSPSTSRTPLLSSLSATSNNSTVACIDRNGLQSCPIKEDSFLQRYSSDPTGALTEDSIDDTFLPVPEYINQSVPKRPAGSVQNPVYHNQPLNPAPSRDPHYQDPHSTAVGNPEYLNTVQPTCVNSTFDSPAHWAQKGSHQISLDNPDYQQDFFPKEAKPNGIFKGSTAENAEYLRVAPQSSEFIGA
Assay [3] deals with MCF7. Briefly: In vivo activity against human MCF-7 xenograft, net cell kill at 3.0 mg/kg administered intraperitoneally at 4 hour intervals 3x a day for 5-11 days. The assay is classed as functional. The note with it: route intraperitoneal. The essentials: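 Nude mice (NCr nu/nu), 18-22 g, randomized and implanted on day 0 with serially passaged MCF-7 tumor (sc fragments in right axilla or ip cells). Compound was given ip bolus q4h ×3 daily, by average cage weight. Vehicle was distilled H2O or 10% DMA in 50 mM lactic acid, pH 4.0. Net cell kill = log tumor-burden reduction between first and last treatments.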
A general note: Xenograft models place foreign cells or tissue in a host animal.

In assay [4] the test system is A-431. Briefly: In vivo activity against human A431 epidermoid xenograft, tumor growth delay (T-C) at 10 mg/kg administered subcutaneously for 9-15 days. The conditions noted are these: route subcutaneous.
Assay [5] relates to MCF7. In words: In vivo activity against human MCF-7 xenograft, weight change after 3.0 mg/kg ip dose at 4 hour intervals 3x a day for 5-11 days. The assay is classed as functional, organism-based. Details: dose 3 mg/kg. The essentials:
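MCF-7 breast carcinoma xenografts were serially passaged in nude mice (NCr nu/nu) and implanted in randomized 18-22 g mice on day 0. Dosing was ip bolus, either daily or q4h ×3 daily, with vehicle of distilled H2O or 10% DMA in 50 mM lactic acid buffer, pH 4.0. Weight change was taken as the maximum treatment-related loss.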

A short description of assay [6]: Inhibition of protein synthesis. Type of assay: functional. The essentials:
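Log-phase cells were drug-treated for 2 h, then exposed for 2 h to 1 µM [methyl-3H]thymidine (DNA), [5-3H]uridine (RNA) or (S)-[4,5-3H]leucine (protein), each at 1 µCi/nmol. Cells were trypsinized into ice-cold 15% TCA, and precipitates were collected on glass-fibre filters, washed, and counted by scintillation.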

The subject of assay [7] is B16. Briefly: In vivo activity against murine B16 melanoma, percent treated/control tumor mass at 3.0 mg/kg ip dose for 9 days. The assay is classed as functional, Mus musculus. The note with it: route intraperitoneal. Summed up: as §1
Assay [8] has as its system Colon 26. Briefly: In vivo activity against murine colon 26 tumor, net cell kill at 1.5 mg/kg ip dose for 9 days. The assay is classed as functional, Mus musculus. The note with it: route intraperitoneal. The essentials: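 Colon 26 was passaged in BALB/c mice; tested in CD2F1 mice (18-22 g, randomized) implanted on day 0 ip with counted cells or sc with fragments. Dosing was ip bolus, daily or q4h ×3 daily, by average cage weight. Vehicle was distilled H2O or 10% DMA in 50 mM lactic acid, pH 4.0. Net cell kill = log tumor-burden reduction between first and last treatments.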

Assay [9] deals with M5076. In words: In vivo activity against murine M5076 sarcoma, weight change after 3.0 mg/kg ip dose at 4 hour intervals 3x a day for 9 days. The note with it: route intraperitoneal. Type of assay: functional, Mus musculus. Summed up:
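M5076 sarcoma was serially transplanted in C57BL/6 mice and tested in B6C3F1 mice (18-22 g) given ip q4h ×3 daily for 9 days. Weight change was taken as the maximum treatment-related weight loss in the growth-delay assay.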

The subject of assay [10] is A-431. In words: In vivo activity against human A431 epidermoid xenograft, tumor growth delay (T-C) at 9 mg/kg administered subcutaneously for 1-27 days. The conditions noted are these: route subcutaneous.
Assay [11] relates to M5076. Briefly: In vivo activity against murine M5076 sarcoma, net cell kill at 3.0 mg/kg ip dose at 4 hour intervals 3x per day for 9 days. The note with it: route intraperitoneal. Type of assay: functional, Mus musculus. Summed up:
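Tumors were passaged in C57BL/6 mice; B6C3F1 mice (18-22 g, randomized) were implanted on day 0 ip with counted tumor cells or sc with fragments. Dosing was ip bolus, daily or q4h ×3 daily, by average cage weight. Vehicle was distilled H2O or 10% DMA in 50 mM lactic acid buffer, pH 4.0. Net cell kill = log reduction in tumor burden between first and last treatments.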

Assay [12] concerns Colon 26. Briefly: In vivo activity against murine colon 26, percent treated/control tumor mass at 1.5 mg/kg ip dose for 9 days. The conditions noted are these: route intraperitoneal. The assay is classed as functional, Mus musculus. The essentials: as §1

By IC50 is commonly meant the concentration that gives 50% inhibition. As usually defined, the T/C is the ratio of treated to control. For the molecule `NC(Cc1c(SSc2[nH]c3ccccc3c2CC(N)C(=O)NCc2ccccc2)[nH]c2ccccc12)C(=O)NCc1ccccc1` (stereo not drawn), the Weight change in the assay with B16 [1] was 1.4 g; in the assay on C6, “Weight gain”; in the assay with MCF7 [5] it was “Weight gain”; with M5076 [9] it was -0.5 g. In addition, the IC50 came to 7.4 µM in [2] and 0.6 µM in assay [6]. Further, the values for the Net cell kill with MCF7 [3], in the assay on Colon 26 [8] and with M5076 [11] were -1.2 log10, -0.3 log10 and -0.8 log10, respectively. The T-C was determined as 1.9 days in the assay on A-431 [4] and 1 days in the assay with A-431 [10]. In addition, the T/C with B16 [7] is recorded as 100%; in the assay with Colon 26 [12], 115%.
